Measurements from different studies.
Each line is one published result; the experiments were not run side by side.
Target: Myosin light chain kinase 2, skeletal/cardiac muscle (MYLK2, Homo sapiens, UniProt Q9H1R3)

CNC(=O)c1cc(Oc2ccc(NC(=O)Nc3ccc(Cl)c(C(F)(F)F)c3)cc2)ccn1 gave an inhibition of 4% (enzyme activity, inhibitor; 0.3 µM).
The remaining binding of COc1cccc(CNC(=O)c2nc3scc(COCc4ccc(C(=O)O)cc4)c3c(=O)[nH]2)c1 is reported as 100% (cell-free assay, competition with immobilised ligand; 1 µM).
The remaining activity of Cc1sc(C(=O)NC2COC2)cc1-n1cc(NC(=O)Nc2c(F)cccc2Cl)cn1 is reported as 78.7% (enzyme activity, inhibitor; 10 µM).
CC(C)(O)[C@H]1CC[C@H](Nc2ccc3ncc(-c4cccc(C(F)(F)F)c4)n3n2)CC1 gave a remaining activity of 96.7% (enzyme activity, inhibitor; 1 µM).
CC(C)(C)c1nc(-c2cccc(NS(=O)(=O)c3c(F)cccc3F)c2F)c(-c2ccnc(N)n2)s1 gave a remaining activity of 112% (enzyme activity, inhibitor, radiometric; 1 µM).
Cn1nc(C(F)(F)F)cc1-c1cnc(N2CCc3cc(S(=O)(=O)Nc4c(F)cc(Cl)cc4F)cc(N4CCCC4=O)c32)nc1 has a remaining binding of 100% (cell-free assay, competition with immobilised ligand; 1 µM).
For O=C1NC(=O)c2cc(Nc3ccc(F)cc3)c(Nc3ccc(F)cc3)cc21, the remaining signal was 98.7% (cell-free assay; 0.5 µM).
The remaining binding of CS(=O)(=O)NCC[C@H](NC(=O)c1cncc2c1cnn2-c1ccc(F)cc1)c1ccnc(S(C)(=O)=O)c1 is reported as 93% (cell-free assay, competition with immobilised ligand; 1 µM).
For CCN(CC)CCNC(=O)c1c(C)[nH]c(/C=C2\C(=O)Nc3ccc(F)cc32)c1C, the inhibition was 92% (enzyme activity, inhibitor; 10 µM).
Cc1ccc(NC(=O)c2ccc(CN3CCN(C)CC3)cc2)cc1Nc1nc(-c2cccnc2)cs1 gave a remaining signal of 98.7% (cell-free assay; 0.5 µM).
For CN(C)C(=O)Cn1cc(-c2nc([C@@](C)(c3ccc(-c4cnc(N)nc4)cc3)C3CC3)no2)cn1, the remaining binding was 100% (cell-free assay, competition with immobilised ligand; 1 µM).
The inhibition of CC/C(=N\NC(=O)NCc1cccc(O)c1)c1ccc(O)c(C)c1O is reported as 6% (enzyme activity, inhibitor; 0.1 µM).
COc1cc(Cl)c(C(=O)N[C@@H](CN[C@H]2CC[C@@H](N)CC2)Cc2ccc(C#N)cc2)cc1-c1ccc(CN[C@H](C)c2ccc(C)cc2)o1 has a remaining activity of 99% (enzyme activity, inhibitor; 1 µM).
For N#CCCc1ccc2c(c1)-c1[nH]c3ccc([N+](=O)[O-])cc3c1CC(=O)N2, the remaining signal was 93.9% (cell-free assay; 0.5 µM).
COc1cc2ncnc(Nc3ccc(Oc4ccccc4)cc3C)c2cc1OC gave an inhibition of -4% (enzyme activity, inhibitor; 1 µM).
Cc1cc(NC(=O)c2cccc3cc(-c4cccc5[nH]nc(N)c45)ccc23)ccc1F gave an activity vs control of 97% (enzyme activity, inhibitor; 0.1 µM).
CNC(=O)c1ccc(Nc2ncc(C(F)(F)F)c(NCc3nccnc3N(C)S(C)(=O)=O)n2)cc1 has a remaining binding of 63% (cell-free assay, competition with immobilised ligand; 0.1 µM).
The remaining signal of O=C1Nc2ccc(Cl)cc2C1=Cc1cc(Cl)c(O)c(Cl)c1 is reported as 71.5% (cell-free assay; 0.5 µM).
Cc1cnc(NC2CCOCC2)nc1-n1cnc(C(=O)NC(CN)c2cc(F)cc(Cl)c2)c1 (stereo not shown) gave a remaining activity of 95% (enzyme activity, inhibitor, radiometric; 1 µM).
